From ChEMBL document CHEMBL3112441, “Synthesis, anticonvulsant activity and molecular properties prediction of dialkyl 1-(di(ethoxycarbonyl)methyl)-2,6-dimethyl-4-substituted-1,4-dihydropyridine-3,5-dicarboxylates” (Eur J Med Chem, 2014)

Tests used:
Rattus norvegicus [1] = assay: Anticonvulsant activity in Wistar albino rat assessed as protection against maximal electroshock-induced electroconvulsive seizures at 10 mg/kg, po pretreated for 1 hr followed by maximal electroshock challenge relative to control; assay type: functional
In short: (§1)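 Adult male Wistar rats (150–250 g), six per group, dosed orally 10 mg/kg as suspension in 0.5% sodium carboxymethylcellulose; vehicle control. After 1 h, maximal electroshock of 150 mA for 0.2 s was given via corneal electrodes. Duration of hind limb extension was recorded, and its abolition or reduction was taken as the anticonvulsant index. Values are mean ± SEM, n = 6, analysed by one-way ANOVA with Dunnett's test.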

Rattus norvegicus [2] = assay: Anticonvulsant activity in Wistar albino rat assessed as protection against […] at 10 mg/kg, po pretreated for 1 hr followed by pentylenetetrazole challenge measured over 300 secs relative to control; assay type: functional
Rattus norvegicus [3] = assay: Anticonvulsant activity in Wistar albino rat assessed as protection against subcutaneous pentylenetetrazole-induced seizures by measuring latency period at 10 mg/kg, po pretreated for 1 hr followed by pentylenetetrazole challenge measured over 300 secs (reference value: 72 +/- 2 secs); assay type: functional
Rattus norvegicus [4] = assay: Anticonvulsant activity in Wistar albino rat assessed as protection against maximal electroshock-induced seizures by measuring duration of limb extension at 10 mg/kg, po pretreated for 1 hr followed by maximal electroshock challenge (reference value: 16 +/- 1 secs); assay type: functional; in short: as §1
Mus musculus = assay: Toxicity in Swiss albino mouse up to 100 mg/kg, po measured over 7 days; assay type: organism-based; design: dose 100 mg/kg, route oral; details: in vivo, 168 h
In short: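 Acute oral toxicity followed OECD-425. Swiss albino mice (18–20 g), 5 per group, were dosed orally at different levels and observed for death over seven days.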

Rattus norvegicus [5] = assay: Anticonvulsant activity in Wistar albino rat assessed as protection against maximal electroshock-induced electroconvulsive seizures at 30 mg/kg, po pretreated for 1 hr followed by maximal electroshock challenge relative to control; assay type: functional
Rattus norvegicus [6] = assay: Anticonvulsant activity in Wistar albino rat assessed as protection against maximal electroshock-induced seizures by measuring duration of limb extension at 30 mg/kg, po pretreated for 1 hr followed by maximal electroshock challenge (reference value: 16 +/- 1 secs); assay type: functional
Rattus norvegicus [7] = assay: Anticonvulsant activity in Wistar albino rat assessed as protection against subcutaneous pentylenetetrazole-induced mortality at 5 mg/kg, ip pretreated for 1 hr followed by pentylenetetrazole challenge measured over 300 secs relative to control; assay type: functional; details: sc
Rattus norvegicus [8] = assay: Anticonvulsant activity in Wistar albino rat assessed as protection against subcutaneous pentylenetetrazole-induced seizures by measuring latency period at 5 mg/kg, ip pretreated for 1 hr followed by pentylenetetrazole challenge measured over 300 secs (reference value: 72 +/- 2 secs); assay type: functional
Rattus norvegicus [9] = assay: Anticonvulsant activity in Wistar albino rat assessed as protection against subcutaneous pentylenetetrazole-induced mortality at 30 mg/kg, po pretreated for 1 hr followed by pentylenetetrazole challenge relative to control; assay type: functional
Rattus norvegicus [10] = assay: Anticonvulsant activity in Wistar albino rat assessed as protection against subcutaneous pentylenetetrazole-induced seizures by measuring latency period at 30 mg/kg, po pretreated for 1 hr followed by pentylenetetrazole challenge measured over 300 secs (reference value: 72 +/- 2 secs); assay type: functional

Compound | Activity (Rattus norvegicus [1]) | mortality at 10 mg/kg (Rattus norvegicus [2]) | Time (Rattus norvegicus [3]) | Time (Rattus norvegicus [4]) | Activity (Mus musculus) | Activity (Rattus norvegicus [5]) | Time (Rattus norvegicus [6]) | mortality at 5 mg/kg (Rattus norvegicus [7]) | Time (Rattus norvegicus [8]) | mortality at 30 mg/kg (Rattus norvegicus [9]) | Time (Rattus norvegicus [10])
CCOC(=O)C(C(=O)OCC)N1C(C)=C(C(=O)OC)CC(C(=O)OC)=C1C | 14.5% | 0% | 126 s | 13 s | Non-toxic |  |  |  |  |  | 
CCOC(=O)C1=C(C)N(C(C(=O)OCC)C(=O)OCC)C(C)=C(C(=O)OCC)C1CCc1ccccc1 | 8.3% | 33.3% | 246 s | 15 s | Non-toxic |  |  |  |  |  | 
O=C1NC(=O)C(c2ccccc2)(c2ccccc2)N1 [PHENYTOIN] |  |  |  |  |  | 62.5% | 6 s |  |  |  | 
CCOC(=O)C(C(=O)OCC)N1C(C)=C(C(=O)OC)C(/C=C/c2ccc([N+](=O)[O-])cc2)C(C(=O)OC)=C1C | 52.1% | 0% | >300 s | 7 s | Non-toxic |  |  |  |  |  | 
CCOC(=O)C1=C(C)N(C(C(=O)OCC)C(=O)OCC)C(C)=C(C(=O)OCC)C1c1ccccc1 | 16.6% | 0% | 283 s | 13 s | Non-toxic |  |  |  |  |  | 
CCOC(=O)C1=C(C)N(C(C(=O)OCC)C(=O)OCC)C(C)=C(C(=O)OCC)C1/C=C/c1ccccc1 | 22.9% | 0% | >300 s | 12 s | Non-toxic |  |  |  |  |  | 
CCOC(=O)C(C(=O)OCC)N1C(C)=C(C(=O)OC)C(Cc2ccccc2)C(C(=O)OC)=C1C | 14.5% | 33.3% | 285 s | 14 s | Non-toxic |  |  |  |  |  | 
CCOC(=O)C1=C(C)N(C(C(=O)OCC)C(=O)OCC)C(C)=C(C(=O)OCC)C1c1ccccc1[N+](=O)[O-] | 22.9% | 0% | 230 s | 12 s | Non-toxic |  |  |  |  |  | 
CCOC(=O)C1=C(C)N(C(C(=O)OCC)C(=O)OCC)C(C)=C(C(=O)OCC)C1 | 41.6% | 0% | 192 s | 9 s | Non-toxic |  |  |  |  |  | 
CN1C(=O)CN=C(c2ccccc2)c2cc(Cl)ccc21 [DIAZEPAM] |  |  |  |  |  |  |  | 66.6% | 266 s |  | 
CCOC(=O)C1=C(C)N(C(C(=O)OCC)C(=O)OCC)C(C)=C(C(=O)OCC)C1Cc1ccccc1 | 10.4% | 66.6% | 265 s | 14 s | Non-toxic |  |  |  |  |  | 
CCOC(=O)C1=C(C)N(C(C(=O)OCC)C(=O)OCC)C(C)=C(C(=O)OCC)C1/C=C/c1ccc([N+](=O)[O-])cc1 | 50% | 0% | >300 s | 8 s | Non-toxic |  |  |  |  |  | 
CCOC(=O)C(C(=O)OCC)N1C(C)=C(C(=O)OC)C(/C=C/c2ccccc2)C(C(=O)OC)=C1C | 41.6% | 100% | 268 s | 9 s | Non-toxic |  |  |  |  |  | 
CCOC(=O)C(C(=O)OCC)N1C(C)=C(C(=O)OC)C(c2ccccc2[N+](=O)[O-])C(C(=O)OC)=C1C | 39.6% | 0% | 295 s | 10 s | Non-toxic |  |  |  |  |  | 
CCOC(=O)C(C(=O)OCC)N1C(C)=C(C(=O)OC)C(c2ccccc2)C(C(=O)OC)=C1C | 25% | 33.3% | >300 s | 12 s | Non-toxic |  |  |  |  |  | 
COC(=O)C1=C(C)NC(C)=C(C(=O)OC)C1c1ccccc1[N+](=O)[O-] [NIFEDIPINE] |  |  |  |  |  | 56.8% | 7 s |  |  | 33.3% | 215 s
CCOC(=O)C(C(=O)OCC)N1C(C)=C(C(=O)OC)C(CCc2ccccc2)C(C(=O)OC)=C1C | 20.8% | 66.6% | >300 s | 13 s | Non-toxic |  |  |  |  |  | 
